Measured values taken from ChEMBL document CHEMBL1145585, “Discovery of novel 4-amino-6-arylaminopyrimidine-5-carbaldehyde oximes as dual inhibitors of EGFR and ErbB-2 protein tyrosine kinases” (Bioorg Med Chem Lett, 2008).

Tests used:
Format in all cases: ADME, organism-based
[1] = Cmax in Sprague-Dawley rat at 10 mg/kg, po; design: dose 10 mg/kg, route oral; conditions: in vivo
Method in brief: (§1)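 Sprague–Dawley rats were dosed 2 mg/kg iv in 10% solutol in D5W and 10 mg/kg po in 0.5% hydroxypropyl methylcellulose. Plasma levels were followed to derive the pharmacokinetic parameters.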

[2] = Clearance in Sprague-Dawley rat at 2 mg/kg, iv and 10 mg/kg, po; conditions: in vivo; method in brief: as §1
[3] = Volume of distribution at steady state in Sprague-Dawley rat at 2 mg/kg, iv and 10 mg/kg, po; conditions: in vivo, read-out: Vdss; method in brief: as §1
[4] = Tmax in Sprague-Dawley rat at 10 mg/kg, po; design: dose 10 mg/kg, route oral; conditions: in vivo; method in brief: as §1
[5] = Half life in Sprague-Dawley rat at 10 mg/kg, po; design: dose 10 mg/kg, route oral; conditions: in vivo; method in brief: as §1
[6] = AUC in Sprague-Dawley rat at 10 mg/kg, po; design: dose 10 mg/kg, route oral; conditions: plasma; method in brief: as §1
[7] = Bioavailability in Sprague-Dawley rat at 2 mg/kg, iv and 10 mg/kg, po; conditions: in vivo; method in brief: as §1

Cmax [1]: 5.7 µM | clearance [2]: 3.56 mL/min/kg | Vd [3]: 0.17 L/kg | Tmax [4]: 0.63 h | half-life [5]: 8.4 h | AUC [6]: 19.3 µM·h | bioavailability [7]: 15%
Structure (SMILES): CO/N=C/c1c(N)ncnc1Nc1ccc(OCc2ccccc2)c(Cl)c1
